Results on 13 molecules are retold here after ChEMBL document CHEMBL5329147, “Synthesis of tryptanthrin appended dispiropyrrolidine oxindoles and their antibacterial evaluation” (RSC Med Chem, 2023).

Values after ≈ are worked out from the molar mass of the structure shown.

The test system of series [1] is Staphylococcus aureus. In words: Antibacterial activity against Staphylococcus aureus ATCC 29213 assessed as bacterial growth inhibition incubated for 18 to 24 hrs by broth microdilution method. The class given is functional. The conditions noted are these: time 18-24 hrs. In a few lines:
(§1)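 CLSI broth microdilution. Overnight starter cultures (single colony, MHBII, 37 °C, shaking 18–24 h) were diluted by OD600 to 10^6 CFU/mL in MHBII. Two-fold dilutions from […] were made from 10 mg/mL DMSO stocks, then incubated 37 °C for 18-24 h. The MIC was the lowest concentration with no visible growth. Three independent runs, duplicate samples.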

For series [2], the system named is Acinetobacter baumannii. In words: Antibacterial activity against Acinetobacter baumannii BAA-1605 assessed as bacterial growth inhibition incubated for 18 to 24 hrs by broth microdilution method. Type of series: functional. To be noted: time 18-24 hrs. In a few lines:
as §1

Series [3] concerns Pseudomonas aeruginosa. Put plainly: Antibacterial activity against Pseudomonas aeruginosa ATCC 27853 assessed as bacterial growth inhibition incubated for 18 to 24 hrs by broth microdilution method. Type of series: functional. The conditions noted are these: time 18-24 hrs. The procedure, abridged: as §1
Series [4] deals with Escherichia coli. Put plainly: Antibacterial activity against Escherichia coli ATCC 25922 assessed as bacterial growth inhibition incubated for 18 to 24 hrs by broth microdilution method. Type of series: functional. The conditions noted are these: time 18-24 hrs. In a few lines: as §1
Series [5] relates to Klebsiella pneumoniae. In words: Antibacterial activity against Klebsiella pneumoniae BAA 1705 assessed as bacterial growth inhibition incubated for 18 to 24 hrs by broth microdilution method. The class given is functional. To be noted: time 18-24 hrs. In a few lines: as §1
Series [6] has as its system Staphylococcus aureus. In words: Synergistic antibacterial activity against Staphylococcus aureus ATCC 29213 assessed as bacterial growth inhibition incubated for 24 hrs in presence of (S)-8''-Bromo-1-ethyl-1'-methyl-2,12''-dioxo-12''H-dispiro[indoline-3,4'-pyrrolidine-2',6''-indolo[2,1-b]quinazoline]-3',3'-dicarbonitrile by checkerboard assay. Type of series: functional. In a few lines: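 Checkerboard in 96-well plates: two-fold serial dilutions, one agent along abscissa, partner antibiotic along ordinate. Wells received ~10⁵ CFU/mL S. aureus ATCC 29213 in MHBII. Incubation 37 °C, 24 h. ΣFIC = FIC A + FIC B, each FIC being combination MIC divided by MIC alone.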

A short description of series [7]: Selectivity ratio of CC50 for African green monkey Vero cells to MIC against Staphylococcus aureus ATCC 29213. The class given is toxicity, cell-based.
The mark [8] stands for this setting: Staphylococcus aureus, ATCC 29213, read-out: MIC.

With `CN1C(=O)[C@@]2(CN(C)C3(c4ccccc4-n4c3nc3ccccc3c4=O)C2(C#N)C#N)c2ccccc21` (stereo partly specified), the minimal inhibitory concentration (MIC) was 8 µg/mL (≈ 16.5 µM) in series [1] (setting [8]); more than 64 µg/mL in series [2]; more than 64 µg/mL in series [3]; more than 64 µg/mL in series [4]; more than 64 µg/mL in series [5].

`CN(C)c1ccc(O)c2c1C[C@H]1C[C@H]3[C@H](N(C)C)C(O)=C(C(N)=O)C(=O)[C@@]3(O)C(O)=C1C2=O` [MINOCYCLINE]: the MIC stood at 0.125 µg/mL (≈ 0.273 µM) in series [1] (setting [8]) and 0.125 µg/mL in series [6].

With `CCCCCCCCCC(=O)N[C@@H](Cc1c[nH]c2ccccc12)C(=O)N[C@H](CC(N)=O)C(=O)N[C@@H](CC(=O)O)C(=O)N[C@@H]1C(=O)NCC(=O)N[C@@H](CCCN)C(=O)N[C@@H](CC(=O)O)C(=O)N[C@H](C)C(=O)N[C@@H](CC(=O)O)C(=O)NCC(=O)N[C@H](CO)C(=O)N[C@@H]([C@H](C)CC(=O)O)C(=O)N[C@@H](CC(=O)c2ccccc2N)C(=O)O[C@@H]1C`, the MIC in series [1] (setting [8]) turned out to be 1 µg/mL (≈ 0.617 µM); in series [6], 1 µg/mL.

On to `CCN1C(=O)[C@@]2(CN(C)C3(c4cc(I)ccc4-n4c3nc3ccc(Cl)cc3c4=O)C2(C#N)C#N)c2ccccc21` (stereo partly specified), for which the minimal inhibitory concentration (MIC) in series [1] (setting [8]) was 1 µg/mL (≈ 1.52 µM); in series [2], more than 64 µg/mL; in series [3] it was more than 64 µg/mL; in series [4], more than 64 µg/mL; in series [5], more than 64 µg/mL.

As for `CCN1C(=O)[C@@]2(CN(C)C3(c4cc(I)ccc4-n4c3nc3ccccc3c4=O)C2(C#N)C#N)c2ccccc21` (stereo partly specified), the MIC in series [1] (setting [8]) is 0.25 µg/mL (≈ 0.4 µM); in series [2], more than 64 µg/mL; in series [3] it was more than 64 µg/mL; in series [4], more than 64 µg/mL; in series [5], more than 64 µg/mL.

With `CO[C@H]1/C=C/O[C@@]2(C)Oc3c(C)c(O)c4c(O)c(c(/C=N/N5CCN(C)CC5)c(O)c4c3C2=O)NC(=O)/C(C)=C\C=C\[C@H](C)[C@H](O)[C@@H](C)[C@@H](O)[C@@H](C)[C@H](OC(C)=O)[C@@H]1C` [RIFAMPIN], the MIC in series [1] (setting [8]) came to 0.008 µg/mL (≈ 0.00972 µM); in series [6], 0.008 µg/mL.

As for `CCN1C(=O)[C@]2(c3ccccc31)C1CCCN1C1(c3ccccc3-n3c1nc1ccccc1c3=O)C2(C#N)C#N` (stereo partly specified), the MIC in series [1] (setting [8]) is 0.25 µg/mL (≈ 0.477 µM); in series [2] it was more than 64 µg/mL; in series [3] it was more than 64 µg/mL; in series [4], more than 64 µg/mL; in series [5], more than 64 µg/mL.

On to `CCN1C(=O)[C@@]2(CN(C)C3(c4cc([N+](=O)[O-])ccc4-n4c3nc3ccccc3c4=O)C2(C#N)C#N)c2ccccc21` (stereo partly specified), for which the MIC was 0.25 µg/mL (≈ 0.46 µM) in series [1] (setting [8]); more than 64 µg/mL in series [2]; more than 64 µg/mL in series [3]; more than 64 µg/mL in series [4]; more than 64 µg/mL in series [5]. Besides, the selectivity ratio in series [7] was less than 10.

Take `CCN1C(=O)[C@@]2(CN(C)C3(c4ccccc4-n4c3nc3ccccc3c4=O)C2(C#N)C#N)c2ccccc21` (stereo partly specified): the MIC in series [1] (setting [8]) is 1 µg/mL (≈ 2.01 µM); in series [2], more than 64 µg/mL; in series [3] it was more than 64 µg/mL; in series [4] it was more than 64 µg/mL; in series [5] it was more than 64 µg/mL.

Take `CCN1C(=O)[C@]2(c3cc(Cl)ccc31)C(Cc1c[nH]c3ccccc13)NC1(c3cc(Cl)ccc3-n3c1nc1ccccc1c3=O)C2(C#N)C#N` (stereo partly specified): the minimum inhibitory concentration (MIC) in series [1] (setting [8]) is 0.25 µg/mL (≈ 0.366 µM); in series [2], more than 64 µg/mL; in series [3], more than 64 µg/mL; in series [4], more than 64 µg/mL; in series [5] it was more than 64 µg/mL.

With `CCN1C(=O)[C@]2(c3ccccc31)C(Cc1ccccc1)NC1(c3cc(Br)ccc3-n3c1nc1ccccc1c3=O)C2(C#N)C#N` (stereo partly specified), the minimum inhibitory concentration (MIC) in series [1] (setting [8]) is 0.25 µg/mL (≈ 0.383 µM); in series [2], more than 64 µg/mL; in series [3], more than 64 µg/mL; in series [4] it was more than 64 µg/mL; in series [5], more than 64 µg/mL.

`CC(C)(O/N=C(\C(=O)N[C@@H]1C(=O)N2C(C(=O)[O-])=C(C[n+]3ccccc3)CS[C@H]12)c1csc(N)n1)C(=O)O` [CEFTAZIDIME]: the MIC was found to be 8 µg/mL (≈ 14.6 µM) in series [1] (setting [8]) and 8 µg/mL in series [6].

For the molecule GENTAMICIN, the MIC in series [1] and in series [6] was 0.25 µg/mL each time.
